Assay results taken from publication PMC7253076 (Cell chemical biology, 2019).

Legend:
[1] = system: human stem-cell-derived motor neurons carrying the ALS-causing SOD1^A4V mutation; assay: Motor neuron CPA survival assay, SOD1^A4V ALS motor neurons; conditions: for maximum efficacy compared with compound 1 / neuroprotection in CPA survival assay / concentrations that completely blocked the effects of CPA treatment: CPA-treated SOD1^A4V motor neurons; for EC50: Homo sapiens, Neuron, 72 h, read-out: EC50 in motor neuron survival assay
[2] = system: JNK pathway; assay: Western blots of JNK pathway in CPA-treated motor neurons; assay type: cell-based, mouse; conditions: western blot, Fig. S2
Outline: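 Day-6 embryoid bodies from mouse ES cells (HB9::GFP reporter, human SOD1 transgene; RA 1 μM + SAG 0.5 μM) were given CPA 10 μM plus test compound 0.5 μM for 4 h, then lysed in HEPES/Triton/SDS buffer. Immunoblots used phospho-JNK (Thr183/Tyr185), phospho-c-Jun (Ser63), phospho-MKK4 (Ser257), total proteins and cleaved caspase 3 at 1:1000, with GAPDH at 1:3000. Signals normalised to GAPDH, phospho to total, and expressed as % of CPA; n = 2 differentiations; unpaired two-tailed t-tests.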

[3] = system: mouse stem cell-derived motor neurons; conditions: CPA-treated; ref Thams et al., 2019; cited from earlier work
[4] = system: motor neurons differentiated from human induced pluripotent stem cells derived from a healthy patient; assay: Motor neuron CPA survival assay, healthy-patient iPSC-derived motor neurons; assay type: cell-based; conditions: for rescue of CPA toxicity / neuroprotection: CPA-treated healthy human motor neurons, 72 h; for concentrations toxic to motor neurons in the absence of CPA: without CPA

In the case of `CN1CCN(Cc2ccc(-c3cnc4[nH]cc(-c5cccc6[nH]ncc56)c4c3)cc2)CC1` [7aa, 4-(5-(4-((4-Methylpiperazin-1-yl)methyl)phenyl)-1H-pyrrolo[2,3-b]pyridin-3-yl)-1H-indazole], the “maximum efficacy compared with compound 1” value [1] is reported as “greater maximum efficacy than compound 1” and the EC50 [1] is reported as < 220 nM.
With `CN1CCN(Cc2ccc(-c3cnc4[nH]cc(-c5ccccc5)c4c3)cc2)CC1` [7ac, 5-(4-((4-Methylpiperazin-1-yl)methyl)phenyl)-3-phenyl-1H-pyrrolo[2,3-b]pyridine] the “maximum efficacy compared with compound 1” value [1] was “greater maximum efficacy than compound 1”.
With `CNC(=O)Nc1cccc(-c2c[nH]c3ncc(-c4ccc(CN5CCN(C)CC5)cc4)cc23)c1` [7ak, 1-Methyl-3-(3-(5-(4-((4-methylpiperazin-1-yl)methyl)phenyl)-1H-pyrrolo[2,3-b]pyridin-3-yl)phenyl)urea] the “maximum efficacy compared with compound 1” value [1] was “greater maximum efficacy than compound 1”.
For `COC(=O)Nc1cccc(-c2c[nH]c3ncc(-c4ccc(CN5CCN(C)CC5)cc4)cc23)c1` [7al, Methyl (3-(5-(4-((4-methylpiperazin-1-yl)methyl)phenyl)-1H-pyrrolo[2,3-b]pyridin-3-yl)phenyl)carbamate], the “maximum efficacy compared with compound 1” value [1] was “greater maximum efficacy than compound 1”.
In the case of `CNC(=O)Nc1ccc(-c2c[nH]c3ncc(-c4ccc(CN5CCN(C)CC5)cc4)cc23)cc1` [7am, 1-Methyl-3-(4-(5-(4-((4-methylpiperazin-1-yl)methyl)phenyl)-1H-pyrrolo[2,3-b]pyridin-3-yl)phenyl)urea], the “maximum efficacy compared with compound 1” value [1] is reported as “greater maximum efficacy than compound 1”.
For `CN1CCN(Cc2ccc(-c3cnc4[nH]cc(-c5cccc(NC(=O)NCc6ccco6)c5)c4c3)cc2)CC1` [7ay, 1-(Furan-2-ylmethyl)-3-(3-(5-(4-((4-methylpiperazin-1-yl)methyl)phenyl)-1H-pyrrolo[2,3-b]pyridin-3-yl)phenyl)urea], the “neuroprotection in CPA survival assay” value [1] was “completely ineffective”.
With `CN1CCN(Cc2ccc(-c3cnc4[nH]cc(-c5cccc6c5oc5ccccc56)c4c3)cc2)CC1` [7c, 3-(Dibenzo[b,d]furan-4-yl)-5-(4-((4-methylpiperazin-1-yl)methyl)phenyl)-1H-pyrrolo[2,3-b]pyridine] the “neuroprotection in CPA survival assay” value [1] was “completely ineffective”.
With `CN1CCN(Cc2ccc(-c3cnc4[nH]cc(-c5ccc(N)cc5)c4c3)cc2)CC1` [7e, 4-(5-(4-((4-Methylpiperazin-1-yl)methyl)phenyl)-1H-pyrrolo[2,3-b]pyridin-3-yl)aniline] the “maximum efficacy compared with compound 1” value [1] was “greater maximum efficacy than compound 1”.
With `CN1CCN(Cc2ccc(-c3cnc4[nH]cc(-c5cccc(N)c5)c4c3)cc2)CC1` [7h, 3-(5-(4-((4-Methylpiperazin-1-yl)methyl)phenyl)-1H-pyrrolo[2,3-b]pyridin-3-yl)aniline] the “maximum efficacy compared with compound 1” value [1] was “greater maximum efficacy than compound 1” and the EC50 [1] was < 220 nM.
For `Cc1cc(-c2c[nH]c3ncc(-c4ccc(CN5CCN(C)CC5)cc4)cc23)cnc1N` [7l, 3-Methyl-5-(5-(4-((4-methylpiperazin-1-yl)methyl)phenyl)-1H-pyrrolo[2,3-b]pyridin-3-yl)pyridin-2-amine], the “maximum efficacy compared with compound 1” value [1] was “greater maximum efficacy than compound 1” and the EC50 [1] was < 220 nM.
In the case of `CN1CCN(Cc2ccc(-c3cnc4[nH]cc(-c5ccc(N)nc5)c4c3)cc2)CC1` [7m, 5-(5-(4-((4-Methylpiperazin-1-yl)methyl)phenyl)-1H-pyrrolo[2,3-b]pyridin-3-yl)pyridin-2-amine], the EC50 [1] is reported as < 220 nM.
For `CN1CCN(Cc2ccc(-c3cnc4[nH]cc(-c5cccc([N+](=O)[O-])c5)c4c3)cc2)CC1` [7p, 5-(4-((4-Methylpiperazin-1-yl)methyl)phenyl)-3-(3-nitrophenyl)-1H-pyrrolo[2,3-b]pyridine], the “maximum efficacy compared with compound 1” value [1] was “greater maximum efficacy than compound 1”.
For `CN1CCN(Cc2ccc(-c3cnc4[nH]cc(-c5ccc6[nH]ncc6c5)c4c3)cc2)CC1` [7v, 5-(5-(4-((4-Methylpiperazin-1-yl)methyl)phenyl)-1H-pyrrolo[2,3-b]pyridin-3-yl)-1H-indazole], the “maximum efficacy compared with compound 1” value [1] was “greater maximum efficacy than compound 1” and the EC50 [1] was < 220 nM.
With `CN1CCN(Cc2ccc(-c3cnc4[nH]cc(-c5cccc(F)c5)c4c3)cc2)CC1` [7y, 3-(3-Fluorophenyl)-5-(4-((4-methylpiperazin-1-yl)methyl)phenyl)-1H-pyrrolo[2,3-b]pyridine] the “maximum efficacy compared with compound 1” value [1] was “greater maximum efficacy than compound 1”.
In the case of `CN1CC2CCC(C1)N2Cc1ccc(-c2cnc3[nH]cc(-c4cccc(Cl)c4)c3c2)cc1` [12f, 3-(3-Chlorophenyl)-5-(4-((3-methyl-3,8-diazabicyclo[3.2.1]octan-8-yl)methyl)phenyl)-1H-pyrrolo[2,3-b]pyridine], the EC50 [1] is reported as 110 nM and the “concentrations at which compound was toxic” value ([1]; motor neuron survival assay) is reported as “above 0.3 μM”.
With `OCCN1CCN(Cc2ccc(-c3cnc4[nH]cc(-c5cccc(F)c5)c4c3)cc2)CC1` [12h, 2-(4-(4-(3-(3-Fluorophenyl)-1H-pyrrolo[2,3-b]pyridin-5-yl)benzyl)piperazin-1-yl)ethan-1-ol] the “concentrations that completely blocked the effects of CPA treatment” value [1] was < 0.3 µM and the “inhibition of JNK pathway components” value [2] was “effectively inhibit the same JNK pathway components as compound 1”.
With `O[C@@H]1CCN(Cc2ccc(-c3cnc4[nH]cc(-c5cccc(F)c5)c4c3)cc2)C1` [12i, (R)-1-(4-(3-(3-Fluorophenyl)-1H-pyrrolo[2,3-b]pyridin-5-yl)benzyl)pyrrolidin-3-ol] the “concentrations that completely blocked the effects of CPA treatment” value [1] was < 0.3 µM and the “inhibition of JNK pathway components” value [2] was “effectively inhibit the same JNK pathway components as compound 1”.
For `O[C@@H]1CCN(Cc2ccc(-c3cnc4[nH]cc(-c5cccc(Cl)c5)c4c3)cc2)C1` [12l, (R)-1-(4-(3-(3-Chlorophenyl)-1H-pyrrolo[2,3-b]pyridin-5-yl)benzyl)pyrrolidin-3-ol], the “concentrations that completely blocked the effects of CPA treatment” value [1] was < 0.3 µM and the “inhibition of JNK pathway components” value [2] was “effectively inhibit the same JNK pathway components as compound 1”.
For `Cn1c2ccccc2c2c3c(c4c5ccccc5n(CCC#N)c4c21)CNC3=O` [Gö6976], the “protection of motor neurons from ER stress” value (shortened to “protection of motor neurons”) [3] is given as “protect motor neurons from ER stress”.
For `Cc1nc(Nc2cnn(C3CCNCC3)c2)nc2c1N(C)C(=O)c1cc3ccccc3cc1N2C` [HTH 01–015], the “rescue of CPA toxicity / neuroprotection” value [4] was “did not rescue CPA toxicity” and the “concentrations toxic to motor neurons in the absence of CPA” value [4] was “above 2 μM”.
In the case of `COC(=O)[C@@]1(O)C[C@H]2O[C@]1(C)n1c3ccccc3c3c4c(c5c6ccccc6n2c5c31)C(=O)NC4` [K252a], the “protection of motor neurons” value [3] is given as “protect motor neurons from ER stress”.
For `Nc1ccc(-c2cnc(N)c(-c3ccc(Cl)cc3)c2)cn1` [PF-6260933], the “rescue of CPA toxicity / neuroprotection” value [4] was “neuroprotective”.
In the case of `CCC(=O)Nc1cccc(Oc2nc(Nc3ccc(N4CCN(C)CC4)cc3OC)ncc2Cl)c1` [WZ4003], the “rescue of CPA toxicity / neuroprotection” value [4] is reported as “did not rescue CPA toxicity” and the “concentrations toxic to motor neurons in the absence of CPA” value [4] is reported as “above 2 μM”.
With `O=C1Cc2c([nH]c3ccc([N+](=O)[O-])cc23)-c2ccccc2N1` [alsterpaullone] the “rescue of CPA toxicity / neuroprotection” value [4] was “more potent than kenpaullone”.
For `O=C1Cc2c([nH]c3ccc(Br)cc23)-c2ccccc2N1` [kenpaullone], the “protection of motor neurons” value [3] is given as “protect motor neurons from ER stress”.
